Bioassay records: PubChem BioAssay, several laboratories
GalR3 antagonist: GalR3 antagonists in HEK293 cells, primary screen, cell-based, fluorescence readout | Galanin receptor type 3 (Homo sapiens), O60755 | HEK293 GalR3-CNG cAMP membrane potential fluorescence; galR3 body fused to GalR1 C-terminus | inhibition, % at 3 µM | 360,000 compounds, 0.44% hits | AID 651719, 2012;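 active = inhibition above the screen-wide average plus 3 SD, cut at about 13% in these data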;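 note: forskolin and galanin both at EC90 stimulate the cells; cAMP rise reported by CNG channel membrane potential dye signal; 0% = forskolin plus galanin with DMSO and 100% = forskolin alone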
Target sequence (O60755 1-299 limits assumed): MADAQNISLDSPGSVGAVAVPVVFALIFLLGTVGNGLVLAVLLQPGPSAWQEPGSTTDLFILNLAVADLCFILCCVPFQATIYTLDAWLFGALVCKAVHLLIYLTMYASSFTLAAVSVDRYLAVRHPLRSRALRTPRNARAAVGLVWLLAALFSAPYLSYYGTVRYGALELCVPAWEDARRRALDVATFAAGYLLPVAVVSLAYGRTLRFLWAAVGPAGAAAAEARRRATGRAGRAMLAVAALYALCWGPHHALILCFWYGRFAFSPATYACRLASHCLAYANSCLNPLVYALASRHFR
H9c2 TAG inh: inhibitors of triacylglycerol accumulation, primary screen, cell-based, uHTS, fluorescence, H9c2; H9c2 cells, Nile Red lipid (TAG) fluorescence; cells loaded with 200 µM oleic acid; inhibition, % at 12.5 µM; 230,000 compounds, 0.66% hits;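 active = pattern-corrected inhibition of lipid staining of at least 50% with the nuclear-stain viability signal not falling by more than 50%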;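 note: 0% = DMSO wells and 100% = triacsin C control wells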
MC4R antag cAMP: MC4R antagonists of cAMP signaling, primary screen, cell-based, TR-FRET, antagonist arm of biased-ligand search; Melanocortin receptor 4 (Homo sapiens), P32245; MC4R-expressing cells, MTII-stimulated cAMP, LANCE TR-FRET; inhibition, % at 6.5 µM; 360,000 compounds, 0.48% hits; AID 540295, 2011;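 active = inhibition above its plate's cutoff, the mean of tested wells on that plate plus 3 SD, cut at about 29% in these data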;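 note: 0% = Melanotan II alone and 100% = Melanotan II plus saturating MCL0020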
Target sequence (P32245 whole entry, looked up): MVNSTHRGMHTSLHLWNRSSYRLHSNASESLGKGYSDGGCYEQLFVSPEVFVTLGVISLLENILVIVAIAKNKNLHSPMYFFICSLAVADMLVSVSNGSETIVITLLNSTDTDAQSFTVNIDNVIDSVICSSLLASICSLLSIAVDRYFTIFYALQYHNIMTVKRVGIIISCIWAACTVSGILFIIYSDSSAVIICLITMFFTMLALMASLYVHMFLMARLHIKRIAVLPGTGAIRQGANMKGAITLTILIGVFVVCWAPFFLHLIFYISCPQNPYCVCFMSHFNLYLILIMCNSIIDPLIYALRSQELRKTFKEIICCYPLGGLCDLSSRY
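Material – human MC4R-expressing U2OS cells · Repeats – no replicates · Detection – TR-FRET with Eu-cAMP and labeled anti-cAMP, 671 nm · Times – compound 30 min, challenge 1 h, detection 1 h · Compound – single nominal compound dose of 6.5 µM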
Calb FLC: C. albicans growth inhibition with fluconazole, primary screen, CaCi-2 strain, Alamar Blue fluorescence | C. albicans CaCi-2 + fluconazole, 48 h | growth inhibition, % (no concentration beside the values) | 300,000 compounds, 0.57% hits;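 active = growth inhibition above about 58% in most replicates, limit read from the data, passing the limit was not always enough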;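 note: all wells also contain fluconazole at 8 µg/ml as a sub-toxic cotreatment; 0% = median of DMSO wells and 100% = median of geldanamycin control wells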
Efflux pump mplx: inhibitors of Candida efflux pumps in yeast, primary screen, S. cerevisiae, Nile Red, multiplex; S. cerevisiae Candida pump triplex; inhibition, % at 10 µM; 330,000 compounds, 0.44% hits; AID 485275, 2010;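 active = plate passing quality check with inhibition over a set limit, or well fluorescence over plate mean plus 4 SD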;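 note: Nile Red retained in pooled yeast measured as flow cytometry median fluorescence; 0% = buffer negative control and 100% = Enniatin B positive control; higher means more Nile Red kept so more efflux inhibition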
MC4R barr agon: MC4R agonists recruiting beta-arrestin, primary screen, cell-based, luminescence, agonist arm of biased-ligand search; U2OS MC4R beta-arrestin complementation; percent of melanotan II response, DMSO zero; activation, % at 8.9 µM; AID 540308, 2011; 360,000 compounds, 0.98% hits;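 active = activation above a per-plate cutoff, the mean activation of sample wells on that plate plus 3 SD, cut at about 8% in these data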
Cmpd fluor yeast: flagged as fluorescent in efflux inhibitor counter-screen; AID 588517; fluorescence ratio to DMSO, % at 10 µM; 1,700 compounds, 4% hits; shares compounds with Efflux pump mplx; S. cerevisiae AD/pABC3, compound fluorescence, flow cytometry;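 active = fluorescence ratio to DMSO above its plate's cutoff, the plate mean ratio plus 5 SD, cut at about 210% in these data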;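 note: unstained yeast with no Nile Red so the signal is compound autofluorescence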
Mdr1 pump inh: inhibitors of Candida albicans Mdr1 efflux, confirmation, flow cytometry, singleplex, Cherry Pick1 set; shares compounds with Efflux pump mplx; S. cerevisiae AD/CaMDR1, Nile Red efflux; inhibition, % at 10 µM; 1,700 compounds, 1% hits; AID 588518, 2011; in the data active = inhibition above about 26%;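 note: 0% = DMSO vehicle and 100% = reference inhibitor; higher means more Nile Red retained so more efflux inhibition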
CaCdr2 efflux inh: inhibitors of Candida albicans Cdr2 efflux pump, confirmation, S. cerevisiae AD/CaCDR2, flow cytometry, cherry pick 1, singleplex | shares compounds with Efflux pump mplx | Nile Red retention | Nile Red retention ratio vs DMSO, % at 10 µM | 1,700 compounds, 4% hits; in the data active = Nile Red retention ratio vs DMSO above about 190%;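 note: higher ratio means more blocking of Cdr2 efflux of the dye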
CaCdr1 efflux inh: inhibitors of Candida albicans Cdr1 efflux pump, confirmation, S. cerevisiae AD/CaCDR1, flow cytometry, cherry pick 1, singleplex. shares compounds with Efflux pump mplx. Nile Red efflux. inhibition, % at 10 µM. 1,700 compounds, 1% hits. AID 588522, 2011;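 active = inhibition above the screen-wide mean plus twice its standard deviation, cut at about 32% in these data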
Active calls of the source: *. Rows were chosen to be rich in hits. Some 2.9% of all compounds tested hit in one or more screens of this group.

Results for CC(=O)N1CCC(c2nc3ccccc3n2C(C)C(=O)NCc2ccccc2)CC1 (configuration not stated) ?
GalR3 antagonist: -8

How did N#Cc1ccc(CN2CCN(C(=O)C3CC(=O)N(c4ccc5c(c4)OCCO5)C3)CC2)cc1 (configuration not stated) do in these assays?
GalR3 antagonist: -6; H9c2 TAG inh: 2; MC4R antag cAMP: 14; MC4R barr agon: 0

Results for N#CCOc1nc(N2CCCCC2)nc(N2CCCCC2)n1 ?
GalR3 antagonist: -9; MC4R antag cAMP: -4; Calb FLC: -8; Efflux pump mplx: 0; MC4R barr agon: -2

What do the screens show for `CCN1C[C@@H]2[C@@H]3C(=O)N(C)C(=O)[C@@H]3[C@](CC)(C1=O)N2C(=O)c1ccccc1`?
GalR3 antagonist: -1; H9c2 TAG inh: -7; MC4R antag cAMP: -8; MC4R barr agon: -2

How did NC(=S)NN=C1CSSC1 do in these assays?
H9c2 TAG inh: 33; MC4R antag cAMP: 14; MC4R barr agon: -1

How did CCC1(C2C=COC=C2)NC(=O)NC1=O (configuration not stated) do in these assays?
GalR3 antagonist: -2

What do the screens show for `Cc1cc(C)nc(-n2nc(C)c(Br)c2Nc2ccc(Br)cc2)n1`?
GalR3 antagonist: -7; MC4R antag cAMP: -8; Calb FLC: -6; Efflux pump mplx: 0; MC4R barr agon: 2

How did CCOC(=O)c1c(C)[nH]c(C)c1S(=O)(=O)NCc1ccccc1C do in these assays?
GalR3 antagonist: -1; MC4R antag cAMP: 8; Calb FLC: -10; Efflux pump mplx: 0.4*; MC4R barr agon: -1; Cmpd fluor yeast: 105; Mdr1 pump inh: 0; CaCdr2 efflux inh: 106; CaCdr1 efflux inh: 0

Results for CC(C)NC(=O)Nc1cccc2c1O[C@H](CN(C)S(=O)(=O)c1ccc(F)cc1)[C@@H](C)CN([C@H](C)CO)C2=O ?
GalR3 antagonist: -6; H9c2 TAG inh: 7; MC4R antag cAMP: 3; Efflux pump mplx: 0; MC4R barr agon: -1; Cmpd fluor yeast: 112; Mdr1 pump inh: 0; CaCdr2 efflux inh: 106; CaCdr1 efflux inh: 0

How did O=C(COC(=O)/C=C/c1ccc(OC(F)F)cc1)NC(=O)NCc1ccccc1 do in these assays?
GalR3 antagonist: 0; H9c2 TAG inh: -5; MC4R antag cAMP: 13; Efflux pump mplx: 0; MC4R barr agon: 6

What do the screens show for `COc1ccc(C2c3ccc4ccccc4c3Oc3ncn(CCN4CCOCC4)c(=N)c32)cc1` (configuration not stated)?
GalR3 antagonist: -4; MC4R antag cAMP: 17; Calb FLC: 101*; Efflux pump mplx: 1.0*; MC4R barr agon: 1; Cmpd fluor yeast: 108; Mdr1 pump inh: 0; CaCdr2 efflux inh: 112; CaCdr1 efflux inh: 0

Results for COc1cccc(-c2cnc3c(NC=O)cc(-c4ccc(S(C)(=O)=O)cc4)cn23)c1 ?
GalR3 antagonist: 1; H9c2 TAG inh: 30; MC4R antag cAMP: -17; MC4R barr agon: 6

Results for O=C1c2cccc3c([N+](=O)[O-])ccc(c23)C(=O)N1c1ccc(Cl)cn1 ?
GalR3 antagonist: -7; MC4R antag cAMP: -19; Calb FLC: 1; Efflux pump mplx: 2.1*; MC4R barr agon: 1; Cmpd fluor yeast: 265*; Mdr1 pump inh: 1; CaCdr2 efflux inh: 177; CaCdr1 efflux inh: 0

What do the screens show for `CCc1nc2ccc(C(=O)NC3CCN(Cc4ccccc4)CC3)cn2c1N(CC)Cc1cccc(Br)c1`?
GalR3 antagonist: -5; H9c2 TAG inh: 41; MC4R antag cAMP: 18; MC4R barr agon: 2

How did CCOC(=O)c1c(O)c2c([nH]c1=O)CCCC2 do in these assays?
GalR3 antagonist: -5; H9c2 TAG inh: -4; MC4R antag cAMP: 5; Calb FLC: -9; Efflux pump mplx: 0; MC4R barr agon: -2

What do the screens show for `CC(NC(=O)CCSCCC(=O)NC(C)c1ccccc1)c1ccccc1` (configuration not stated)?
GalR3 antagonist: -2; H9c2 TAG inh: 0; MC4R antag cAMP: 7; Calb FLC: -1; Efflux pump mplx: 1.2*; MC4R barr agon: -1; Cmpd fluor yeast: 102; Mdr1 pump inh: 0; CaCdr2 efflux inh: 98; CaCdr1 efflux inh: 0

Results for COc1ccc(NC(=O)C2Cc3c(-c4cccc(NC(C)=O)c4)ccnc3O2)cc1 (configuration not stated) ?
GalR3 antagonist: 3; H9c2 TAG inh: 30; MC4R antag cAMP: -17; MC4R barr agon: -1

How did CCOC(=O)N1CCC2(CC1)NCCc1c2[nH]c2ccccc12 do in these assays?
GalR3 antagonist: -3; H9c2 TAG inh: 3; MC4R antag cAMP: -3; Calb FLC: -8; Efflux pump mplx: 0.9*; MC4R barr agon: -2; Cmpd fluor yeast: 97; Mdr1 pump inh: 0; CaCdr2 efflux inh: 97; CaCdr1 efflux inh: 0
